# Results reported in ChEMBL document CHEMBL1143188, “5-Aryl-imidazolin-2-ones as a scaffold for potent antioxidant and memory-improving activity” (Bioorg Med Chem Lett, 2008).
# Calls of active or inactive are those of the source. The calls are words filed in the database; no cut-off is given here.
# Tests used:
# Brain = assay: Inhibition of lipid peroxidation in Wistar rat brain homogenates by TBARS assay; type: functional, tissue-based
# In short: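 Male Wistar rat brain homogenate autooxidized at 37 °C for 30 min with or without compound. Lipid peroxidation read by a modified thiobarbituric acid (TBARS) test; IC50 derived.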
# [1] = DPPH radical scavenging activity at 100 uM relative to control; type: ADME
# In short: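 DPPH 100 μM in ethanol; compound added in ethanol to a final 100 μM; optical density read; scavenging expressed as a percentage of the optical density of a control with excess vitamin C.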
# Rattus norvegicus [2] = assay: Memory improving activity in rat passive avoidance model assessed as effect on cycloheximide-induced amnesia at 0.1 mg/kg, po; type: functional, organism-based; set-up: dose 0.1 mg/kg
# In short: (§1)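 Passive avoidance: one day after training, compound (0.1–30 mg/kg) or vehicle given orally 30 min before a retention trial. Read-out was latency to move from the light to the dark room; minimum effective dose (MED) reported.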
# Rattus norvegicus [3] = assay: Memory improving activity in po dosed rat passive avoidance model assessed as effect on cycloheximide-induced amnesia; type: functional; conditions: read-out: MED; in short: as §1
# Rattus norvegicus [4] = assay: Toxicity in po dosed rat; type: organism-based; conditions: in vivo
Compound,IC50 (Brain),further results
CCCCCCCOc1ccc(-c2c(C)[nH]c(=O)n2C2CCCCC2)cc1,11.6 µM,–
CCCCc1ccc(-c2c(C)[nH]c(=O)n2Cc2ccccc2)cc1,12.4 µM,Activity [1]: 59%
CCCCCCCCCCOc1ccc(-c2c(C)[nH]c(=O)n2C2CCCCC2)cc1,10.5 µM,minimal effective dose (Rattus norvegicus [3]): 0.1 mg/kg
CCCCc1ccc(-c2c(C)[nH]c(=O)n2C)cc1,10.7 µM,minimal effective dose (Rattus norvegicus [3]): 0.1 mg/kg; Activity [1]: 98%; Activity (Rattus norvegicus [4]): > 1000 mg/kg
CCCCCCCCCCc1ccc(-c2c(C)[nH]c(=O)n2C2CCCCC2)cc1,27 µM,–
CCCCc1ccc(-c2c(C)[nH]c(=O)n2C2CCCCC2)cc1,27.1 µM,–
CCCCc1ccc(-c2c(C)[nH]c(=O)n2C(C)C)cc1,10.7 µM,Activity [1]: 78%
CCCc1ccc(-c2c(C)[nH]c(=O)n2C2CCCCC2)cc1,13.9 µM,–
CCCCCCCCCCCCCCCCCCOc1ccc(-c2c(C)[nH]c(=O)n2C2CCCCC2)cc1,> 100 µM,–
CCCCCCc1ccc(-c2c(C)[nH]c(=O)n2C2CCCCC2)cc1,13.7 µM,–
CCCCc1ccc(-c2c(CC)[nH]c(=O)n2C)cc1,13.9 µM,–
CCCCc1ccc(-c2c(C)[nH]c(=O)n2CCCC)cc1,12 µM,–
Cc1[nH]c(=O)n(C2CCCCC2)c1-c1ccccc1,47.6 µM,–
CCCCn1c(-c2ccccc2)c(C)[nH]c1=O,> 100 µM,–
Cc1[nH]c(=O)n(C2CCCCC2)c1-c1ccccc1OC(C)C,21.5 µM,–
CCCCc1ccc(-c2c(C)[nH]c(=O)n2-c2ccccc2)cc1,16.6 µM,–
CCCCCCCCCCCCCCCCCCc1ccc(-c2c(C)[nH]c(=O)n2C2CCCCC2)cc1,> 100 µM,–
CCCCCCCCc1ccc(-c2c(C)[nH]c(=O)n2C)cc1,19.4 µM,–
Cc1[nH]c(=O)n(C)c1-c1ccc(OC(C)C)cc1,20.4 µM,–

Compound,IC50 (Brain),further results
Cc1[nH]c(=O)n(C2CCCCC2)c1-c1ccc(CC(C)C)cc1,10.9 µM,–
Cc1ccc(-c2c(C)[nH]c(=O)n2C)cc1,85.3 µM,–
CCCCCCCCCCCCc1ccc(-c2c(C)[nH]c(=O)n2C2CCCCC2)cc1,> 100 µM,–
CCCCCCCCCCCCc1ccc(-c2c(C)[nH]c(=O)n2C)cc1,13 µM,–
CCCCCCCCCCCCCCCCCCc1ccc(-c2c(C)[nH]c(=O)n2C)cc1,> 100 µM,–
Cc1[nH]c(=O)n(C2CCCCC2)c1-c1ccc(-c2ccccc2)cc1,10.9 µM,minimal effective dose (Rattus norvegicus [3]): 0.1 mg/kg
Cc1[nH]c(=O)n(C)c1-c1ccccc1,> 100 µM,–
Cc1[nH]c(=O)n(C2CCCCC2)c1-c1cccc(OC(C)C)c1,10.4 µM,–
CCCc1ccc(-c2c(C)[nH]c(=O)n2C)cc1,21.5 µM,–
Cc1[nH]c(=O)n(C2CCCCC2)c1-c1ccc(C2CCCCC2)cc1,28.9 µM,–
CCCCCc1ccc(-c2c(C)[nH]c(=O)n2C2CCCCC2)cc1,10.6 µM,–
CCCCOc1ccc(-c2c(C)[nH]c(=O)n2C2CCCCC2)cc1,13.9 µM,Activity [1]: 88%
Cc1[nH]c(=O)n(C2CCCCC2)c1-c1ccc(OC(C)C)cc1,13 µM,–
CCCCCCCCCCCCCCc1ccc(-c2c(C)[nH]c(=O)n2C2CCCCC2)cc1,> 100 µM,–
CCCCCCCCCCCCCCc1ccc(-c2c(C)[nH]c(=O)n2C)cc1,43.8 µM,–
CCCCCCCCCCCCCCCCCCOc1ccc(-c2c(C)[nH]c(=O)n2C)cc1,> 100 µM,–
COc1ccc(-c2c(C)[nH]c(=O)n2C2CCCCC2)cc1,20.4 µM,–
COc1ccc(-c2c(C)[nH]c(=O)n2C)cc1,147 µM,–
CCCCCCCCCCCCOc1ccc(-c2c(C)[nH]c(=O)n2C2CCCCC2)cc1,52.4 µM,–

# Further lines, with some results ahead:
IC50 (Brain),Compound,further results
6.6 µM,Cc1[nH]c(=O)n(C)c1-c1ccc(OCCC(C)C)cc1,Activity (Rattus norvegicus [2]): inactive
10 µM,Cc1[nH]c(=O)n(C)c1-c1ccc(C2CCCCC2)cc1,minimal effective dose (Rattus norvegicus [3]): 0.1 mg/kg; Activity (Rattus norvegicus [4]): > 1000 mg/kg
10.3 µM,CCCCCCCCc1ccc(-c2c(C)[nH]c(=O)n2C2CCCCC2)cc1,–
8.4 µM,Cc1[nH]c(=O)n(C)c1-c1ccc(C(C)(C)C)cc1,–
7.8 µM,Cc1[nH]c(=O)n(C)c1-c1ccc(CC(C)C)cc1,minimal effective dose (Rattus norvegicus [3]): 30 mg/kg
8.3 µM,Cc1[nH]c(=O)n(C2CCCCC2)c1-c1ccc(OCc2ccccc2)cc1,minimal effective dose (Rattus norvegicus [3]): 0.1 mg/kg
9 µM,CCCCCCc1ccc(-c2c(C)[nH]c(=O)n2C)cc1,minimal effective dose (Rattus norvegicus [3]): 0.3 mg/kg
4.5 µM,CCCCCOc1ccc(-c2c(C)[nH]c(=O)n2C)cc1,Activity (Rattus norvegicus [2]): inactive
4 µM,CCCCCCCCOc1ccc(-c2c(C)[nH]c(=O)n2C)cc1,minimal effective dose (Rattus norvegicus [3]): 30 mg/kg
8.5 µM,CCCCCCCCOc1ccc(-c2c(C)[nH]c(=O)n2C2CCCCC2)cc1,minimal effective dose (Rattus norvegicus [3]): 30 mg/kg
5.1 µM,CCCCOc1ccc(-c2c(C)[nH]c(=O)n2C)cc1,minimal effective dose (Rattus norvegicus [3]): 0.3 mg/kg
8.1 µM,Cc1[nH]c(=O)n(C)c1-c1ccc(Oc2ccccc2)cc1,Activity (Rattus norvegicus [2]): inactive
9.1 µM,CCCCCOc1ccc(-c2c(C)[nH]c(=O)n2C2CCCCC2)cc1,Activity (Rattus norvegicus [2]): inactive
5.7 µM,CCCCCCCOc1ccc(-c2c(C)[nH]c(=O)n2C)cc1,Activity (Rattus norvegicus [2]): inactive
6.3 µM,Cc1[nH]c(=O)n(C)c1-c1ccc(-c2ccccc2)cc1,minimal effective dose (Rattus norvegicus [3]): 0.3 mg/kg; Activity (Rattus norvegicus [4]): > 1000 mg/kg
7.9 µM,Cc1[nH]c(=O)n(C2CCCCC2)c1-c1ccc(Oc2ccccc2)cc1,minimal effective dose (Rattus norvegicus [3]): 0.1 mg/kg
7.3 µM,CCCCCCOc1ccc(-c2c(C)[nH]c(=O)n2C)cc1,Activity (Rattus norvegicus [2]): inactive
8.4 µM,CCCCCCCc1ccc(-c2c(C)[nH]c(=O)n2C)cc1,minimal effective dose (Rattus norvegicus [3]): 30 mg/kg
7.2 µM,Cc1[nH]c(=O)n(C2CCCCC2)c1-c1ccc(OCCC(C)C)cc1,Activity (Rattus norvegicus [2]): inactive
8.5 µM,CCCCCCOc1ccc(-c2c(C)[nH]c(=O)n2C2CCCCC2)cc1,Activity (Rattus norvegicus [2]): inactive
9.7 µM,CCCCCCCCCCCCOc1ccc(-c2c(C)[nH]c(=O)n2C)cc1,minimal effective dose (Rattus norvegicus [3]): 0.1 mg/kg
5.9 µM,CCCCCc1ccc(-c2c(C)[nH]c(=O)n2C)cc1,–
8.7 µM,CCCCCCCc1ccc(-c2c(C)[nH]c(=O)n2C2CCCCC2)cc1,–
7.9 µM,CCCCCCCCCCc1ccc(-c2c(C)[nH]c(=O)n2C)cc1,minimal effective dose (Rattus norvegicus [3]): 0.3 mg/kg
6.7 µM,Cc1[nH]c(=O)n(C)c1-c1ccc(OCc2ccccc2)cc1,Activity (Rattus norvegicus [2]): inactive
6.9 µM,CCCCCCCCCCOc1ccc(-c2c(C)[nH]c(=O)n2C)cc1,minimal effective dose (Rattus norvegicus [3]): 0.1 mg/kg
